Assay results taken from ChEMBL document CHEMBL3351748, “Synthesis and anticonvulsant activity of novel purine derivatives” (Eur J Med Chem, 2014).
The source made the active and inactive calls. No cut-off for these calls is given here.

Legend:
Mus musculus [1] = assay: Anticonvulsant activity in Kunming mouse assessed as protection against MES-induced seizures at 100 mg/kg, ip after 0.5 hrs by MES test; format: functional, organism-based; design: dose 100 mg/kg
Outline: (§1)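 KunMing mice (18-22 g), compounds in DMSO given i.p. at 30 and 100 mg/kg, 3 animals per dose. Examined 0.5 h after dosing; current applied 0.2 s through corneal electrodes. Protection scored as abolition of hind-leg tonic maximal extension; reported as animals protected/animals tested.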

Mus musculus [2] = assay: Anticonvulsant activity in Kunming mouse assessed as protection against MES-induced seizures at 30 mg/kg, ip after 0.5 hrs by MES test; format: functional, organism-based; design: dose 30 mg/kg; outline: as §1
Mus musculus [3] = assay: Protective index, ratio of intraperitoneal neurotoxic TD50 against Kunming mouse by rotarod test to intraperitoneal anticonvulsant ED50 in Kunming mouse by MES test
Outline: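 Protective index is TD50/ED50. Both come from i.p. dosing in KunMing mice: ED50 from protection of hind-leg tonic extension in the 0.5 h MES test, TD50 from failure to stay 1 min on the 10 rpm rotarod.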

Mus musculus [4] = assay: Anticonvulsant activity in ip dosed Kunming mouse assessed as protection against MES-induced seizures after 0.5 hrs by MES test; format: functional
Outline: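 KunMing mice (18-22 g) dosed i.p., compounds dissolved in DMSO; corneal-electrode shock (0.2 s) 30 min after administration. Endpoint is abolition of hind-leg tonic extension. ED50 is the dose protecting 50% of animals, given with 95% confidence intervals.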

[5] = Toxicity in ip dosed Kunming mouse assessed as inability of animal to maintain equilibrium on rod for at least 1 min in each trial by rotarod test; format: organism-based; settings: in vivo
Outline: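 Mice pre-trained on a rotarod (3.2 cm diameter, 10 rpm), then dosed i.p. Neurotoxicity scored as failure to keep balance on the rod for at least 1 min in each trial. TD50 is the dose giving minimal neurotoxicity in 50% of animals.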

Mus musculus [6] = assay: Anticonvulsant activity in Kunming mouse assessed as protection against sc-PTZ-induced clonic seizures 50 mg/kg, sc administered 30 mins before PTZ injection; format: functional; settings: route subcutaneous
Outline: (§2)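 Mice, 10 per group, dosed at 50 mg/kg. PTZ 85 mg/kg in saline given s.c. 30 min later. Animals housed individually and watched for 0.5 h. Clonic seizures, tonic seizures (usually maximal hind-leg extension) and deaths counted as percent inhibition.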

Mus musculus [7] = assay: Anticonvulsant activity in orally dosed Kunming mouse assessed as protection against MES-induced seizures after 1.5 hrs by MES test; settings: po
Mus musculus [8] = assay: Anticonvulsant activity in Kunming mouse assessed as protection against sc-PTZ-induced tonic seizures 50 mg/kg, sc administered 30 mins before PTZ injection; format: functional; settings: route subcutaneous; outline: as §2
Mus musculus [9] = species on record: Mus musculus; assay: Protective index, ratio of oral neurotoxic TD50 against Kunming mouse by rotarod test to oral anticonvulsant ED50 in Kunming mouse by MES test
Mus musculus [10] = assay: Anticonvulsant activity in Kunming mouse assessed as protection against sc-PTZ-induced mortality 50 mg/kg, sc administered 30 mins before PTZ injection; format: functional; settings: route subcutaneous
Outline: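 KunMing mice (18–22 g), 10 per group, given test agent dissolved in DMSO. Thirty minutes later, PTZ 85 mg/kg in saline was injected s.c. Animals were held in individual cages and watched for 0.5 h. Clonic seizures, tonic seizures and deaths were counted, and mortality was expressed as % inhibition.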

[11] = Toxicity in orally dosed Kunming mouse assessed as inability of animal to maintain equilibrium on rod for at least 1 min in each trial by rotarod test; format: organism-based; settings: in vivo, po
Outline: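 Rotarod test (3.2 cm rod, 10 rpm) in trained mice after oral dosing in 0.5% methylcellulose, tested at the 1.5 h time of peak effect. Toxicity is failure to stay on the rod for at least 1 min per trial. TD50 is the median dose for minimal neurotoxicity.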

Mus musculus [12] = assay: Anticonvulsant activity in orally dosed Kunming mouse assessed as time of peak effect for protection against MES-induced seizures […] by MES test; format: functional

| Compound | Activity (Mus musculus [1]) | Activity (Mus musculus [2]) | Ratio TD50/ED50 (Mus musculus [3]) | ED50 (Mus musculus [4]) [mg/kg] | TD50 at 1 min [5] [mg/kg] | other results |
| --- | --- | --- | --- | --- | --- | --- |
| CCCCCCCn1cnc2c1ncn1cnnc21 | Active | inactive | – | – | – | – |
| CCCCCCCCCCn1cnc2c1ncn1cnnc21 | inactive | inactive | – | – | – | – |
| Clc1ccc(Cn2cnc3c2ncn2cnnc32)cc1 | inactive | inactive | – | – | – | – |
| Cc1ccc(Cn2cnc3c(-n4cncn4)ncnc32)cc1 | inactive | inactive | – | – | – | – |
| CCCCCn1cnc2c1ncn1cnnc21 | Active | inactive | – | – | – | – |
| CCCCCn1cnc2c(-n3cncn3)ncnc21 | – | inactive | – | – | – | – |
| Fc1ccccc1Cn1cnc2c(-n3cncn3)ncnc21 | Active | Active | 15 | 29.9 | 449 | – |
| CCCCCCn1cnc2c(-n3cncn3)ncnc21 | Active | inactive | 4.8 | 43.9 | 210 | – |
| Fc1cccc(Cn2cnc3c2ncn2cnnc32)c1 | inactive | inactive | – | – | – | – |
| CCCCn1cnc2c1ncn1cnnc21 | inactive | inactive | – | – | – | – |
| CCCCCCCn1cnc2c(-n3cncn3)ncnc21 | Active | Active | 3.3 | 31.5 | 105 | – |
| CCCCCCCCCCCCCCn1cnc2c(-n3cncn3)ncnc21 | inactive | inactive | – | – | – | – |
| Fc1ccc(Cn2cnc3c(-n4cncn4)ncnc32)cc1 | inactive | inactive | – | – | – | – |
| Fc1ccccc1Cn1cnc2c(-n3cccn3)ncnc21 | Active | inactive | – | – | – | – |
| Fc1ccccc1Cn1cnc2c1ncn1cnnc21 | Active | inactive | – | – | – | – |
| Fc1cccc(Cn2cnc3c(-n4cncn4)ncnc32)c1 | Active | inactive | 8.3 | 45.9 | 384 | – |
| Fc1ccccc1Cn1cnc2c(Sc3ncn[nH]3)ncnc21 | inactive | inactive | – | – | – | – |
| Clc1cccc(Cn2cnc3c2ncn2cnnc32)c1 | inactive | inactive | – | – | – | – |
| NC(=O)N1c2ccccc2C=Cc2ccccc21 [CARBAMAZEPINE] | – | – | 6.4 | 11.8 | – | inhibition in vivo at 50 mg/kg (Mus musculus [6]): 0%; ED50 (Mus musculus [7]): 27.3 mg/kg; inhibition in vivo at 50 mg/kg (Mus musculus [8]): 100%; Ratio TD50/ED50 (Mus musculus [9]): 12; inhibition in vivo at 50 mg/kg (Mus musculus [10]): 80%; TD50 at 1 min [11]: 329 mg/kg |
| c1ccc(Cn2cnc3c(-n4cncn4)ncnc32)cc1 | Active | inactive | 4.7 | 66.6 | 315 | – |

| Compound | Activity (Mus musculus [1]) | Activity (Mus musculus [2]) | Ratio TD50/ED50 (Mus musculus [3]) | ED50 (Mus musculus [4]) [mg/kg] | TD50 at 1 min [5] [mg/kg] | other results |
| --- | --- | --- | --- | --- | --- | --- |
| COc1ccc(Cn2cnc3c(-n4cncn4)ncnc32)cc1 | inactive | inactive | – | – | – | – |
| CCCCCCCCn1cnc2c1ncn1cnnc21 | Active | inactive | – | – | – | – |
| CCCCCCCCCCn1cnc2c(-n3ccnc3)ncnc21 | Active | inactive | – | – | – | – |
| Cc1cn(-c2ncnc3c2ncn3Cc2ccccc2F)cn1 | inactive | inactive | – | – | – | – |
| Clc1ccccc1Cn1cnc2c(-n3cncn3)ncnc21 | – | inactive | – | – | – | – |
| c1ccc(Cn2cnc3c2ncn2cnnc32)cc1 | Active | inactive | – | – | – | – |
| Clc1ccccc1Cn1cnc2c1ncn1cnnc21 | Active | inactive | 6.1 | 51.9 | 315 | – |
| CCCCCCCCCCn1cnc2c(-n3cnc(C)c3)ncnc21 | Active | inactive | 2.9 | 67.5 | 196 | – |
| CCCCCCn1cnc2c1ncn1cnnc21 | Active | inactive | 2 | 51.2 | 102 | – |
| CCCCCCCCn1cnc2c(-n3cncn3)ncnc21 | Active | Active | 7.4 | 33.2 | 247 | – |
| CCCCCCCCCCn1cnc2c(-n3cncn3)ncnc21 | Active | Active | >25.6 | 23.4 | > 700 | inhibition in vivo at 50 mg/kg (Mus musculus [6]): 20%; ED50 (Mus musculus [7]): 39.4 mg/kg; inhibition in vivo at 50 mg/kg (Mus musculus [8]): 90%; Ratio TD50/ED50 (Mus musculus [9]): >38.1; Time (Mus musculus [12]): 1.5 h; inhibition in vivo at 50 mg/kg (Mus musculus [10]): 70%; TD50 at 1 min [11]: > 1500 mg/kg |
| CCCCCCCCCCn1cnc2c(-n3cccn3)ncnc21 | Active | inactive | 3.6 | 66.5 | 241 | – |
| CCCCCCCCCCCCn1cnc2c(-n3cncn3)ncnc21 | – | inactive | – | – | – | – |
| CCCCCCCCCCn1cnc2c(Sc3ncn[nH]3)ncnc21 | inactive | inactive | – | – | – | – |
| Cc1ccc(Cn2cnc3c2ncn2cnnc32)cc1 | inactive | inactive | – | – | – | – |
| Fc1ccccc1Cn1cnc2c(-n3ccnc3)ncnc21 | Active | inactive | 1.8 | 61.4 | 115 | – |
| Clc1cccc(Cn2cnc3c(-n4cncn4)ncnc32)c1 | Active | inactive | 7.5 | 65.4 | 488 | – |
| Fc1ccc(Cn2cnc3c2ncn2cnnc32)cc1 | inactive | inactive | – | – | – | – |
| Clc1ccc(Cn2cnc3c(-n4cncn4)ncnc32)cc1 | inactive | inactive | – | – | – | – |
| COc1ccc(Cn2cnc3c2ncn2cnnc32)cc1 | inactive | inactive | – | – | – | – |
